From ChEMBL document CHEMBL5303300, “EUbOPEN Chemogenomics Library - Multiplex” (2023)
“And” between values parts separate entries of the source, which are not always exact repeats. Equal values may be shown once.

Columns and labels:
Assay type in all cases: toxicity, cell-based
[1] = system: HEK-293T; assay: Multiplex assay against HEK293T; details: human, number of replicates 2
Method in brief: (§1)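 Compound was added to live cells that had been stained at seeding with Hoechst33342, BioTracker Green Microtubule Cytoskeleton Dye, MitoTracker Red and Annexin V Alexa Fluor 680, and imaging followed on a CQ1 microscope at 37°C and 5% CO2. CellPathfinder machine-learning gating divided cells into Hoechst high-intensity objects or normal cells, normal cells into healthy, pyknosed or fragmented nuclei, and pyknosed cells into mitotic or apoptotic. Tubulin, mitochondrial-mass and membrane-permeability phenotypes are per cents of healthy-nucleus cells.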

[2] = system: Fibroblast; assay: Multiplex assay against human fibroblast; details: number of replicates 2; method in brief: as §1
[3] = system: U2OS; assay: Multiplex assay against U2OS; details: human, number of replicates 2; method in brief: as §1
[4] = 12 h, 1 µM, compound concentration 1 uM
[5] = 12 h, 10 µM, compound concentration 10 uM
[6] = 24 h, 1 µM, compound concentration 1 uM
[7] = 24 h, 10 µM, compound concentration 10 uM
[8] = 48 h, 1 µM, compound concentration 1 uM
[9] = 48 h, 10 µM, compound concentration 10 uM

## COc1cc2nc(-c3cc(F)ccc3O)nc(N[C@@H]3CNC[C@H]3C(C)(C)O)c2cc1OC.Cl.Cl
[1]; [4]
  Population Apoptotic (%): 40% and 65%
  Population Fragmented Nuclei (%): 4% and 3%
  Population Healthy Nuclei (%): 86% and 83%
  Population Hoechst High Intensity Objects (%): 6% and 5%
  Population Membrane Permeable-Phenotype (%): 4% and 3%
  Population Mitochondria Different-Phenotype (%): 24% and 25%
  Population Mitotic Cells (%): 59% and 34%
  Population Normal (%): 93% and 94%
  Population Pyknosed Nuclei (%): 9% and 13%
  Population Tubulin-Different-Phenotype (%): 78%
  Total Cell Count: 681 and 543
[1]; [5]
  Population Apoptotic (%): 78% and 80%
  Population Fragmented Nuclei (%): 2%
  Population Healthy Nuclei (%): 62% and 61%
  Population Hoechst High Intensity Objects (%): 7% and 8%
  Population Membrane Permeable-Phenotype (%): 4% and 2%
  Population Mitochondria Different-Phenotype (%): 82% and 75%
  Population Mitotic Cells (%): 21% and 19%
  Population Normal (%): 92% and 91%
  Population Pyknosed Nuclei (%): 35%
  Population Tubulin-Different-Phenotype (%): 97%
  Total Cell Count: 476 and 483
[1]; [6]
  Population Apoptotic (%): 47% and 69%
  Population Fragmented Nuclei (%): 6%
  Population Healthy Nuclei (%): 85% and 84%
  Population Hoechst High Intensity Objects (%): 8% and 9%
  Population Membrane Permeable-Phenotype (%): 3%
  Population Mitochondria Different-Phenotype (%): 12% and 17%
  Population Mitotic Cells (%): 52% and 30%
  Population Normal (%): 91% and 90%
  Population Pyknosed Nuclei (%): 7% and 8%
  Population Tubulin-Different-Phenotype (%): 63% and 68%
  Total Cell Count: 1032 and 692
[1]; [7]
  Population Apoptotic (%): 87% and 80%
  Population Fragmented Nuclei (%): 4% and 2%
  Population Healthy Nuclei (%): 50% and 51%
  Population Hoechst High Intensity Objects (%): 20% and 25%
  Population Membrane Permeable-Phenotype (%): 6% and 4%
  Population Mitochondria Different-Phenotype (%): 65% and 68%
  Population Mitotic Cells (%): 12% and 20%
  Population Normal (%): 79% and 74%
  Population Pyknosed Nuclei (%): 45%
  Population Tubulin-Different-Phenotype (%): 84% and 89%
  Total Cell Count: 441 and 428
[1]; [8]
  Population Apoptotic (%): 22% and 35%
  Population Fragmented Nuclei (%): 14% and 7%
  Population Healthy Nuclei (%): 82% and 88%
  Population Hoechst High Intensity Objects (%): 9% and 11%
  Population Membrane Permeable-Phenotype (%): 3% and 1%
  Population Mitochondria Different-Phenotype (%): 1% and 3%
  Population Mitotic Cells (%): 77% and 64%
  Population Normal (%): 90% and 88%
  Population Pyknosed Nuclei (%): 3% and 4%
  Population Tubulin-Different-Phenotype (%): 26% and 35%
  Total Cell Count: 2589 and 1346
[1]; [9]
  Population Apoptotic (%): 85% and 77%
  Population Fragmented Nuclei (%): 4% and 3%
  Population Healthy Nuclei (%): 32% and 30%
  Population Hoechst High Intensity Objects (%): 21% and 24%
  Population Membrane Permeable-Phenotype (%): 6% and 5%
  Population Mitochondria Different-Phenotype (%): 58%
  Population Mitotic Cells (%): 14% and 22%
  Population Normal (%): 78% and 75%
  Population Pyknosed Nuclei (%): 62% and 66%
  Population Tubulin-Different-Phenotype (%): 82% and 81%
  Total Cell Count: 411 and 392
[2]; [4]
  Population Apoptotic (%): 35% and 34%
  Population Healthy Nuclei (%): 60% and 58%
  Population Hoechst High Intensity Objects (%): 0%
  Population Membrane Permeable-Phenotype (%): 11% and 9%
  Population Mitochondria Different-Phenotype (%): 0% and 2%
  Population Mitotic Cells (%): 65%
  Population Normal (%): 100%
  Population Pyknosed Nuclei (%): 33% and 24%
  Population Tubulin-Different-Phenotype (%): 48% and 46%
  Total Cell Count: 178 and 189
[2]; [5]
  Population Apoptotic (%): 72% and 73%
  Population Healthy Nuclei (%): 8% and 16%
  Population Hoechst High Intensity Objects (%): 0%
  Population Mitochondria Different-Phenotype (%): 26% and 25%
  Population Mitotic Cells (%): 27% and 26%
  Population Normal (%): 99% and 100%
  Population Pyknosed Nuclei (%): 85% and 67%
  Population Tubulin-Different-Phenotype (%): 86% and 67%
  Total Cell Count: 170 and 187
[2]; [6]
  Population Apoptotic (%): 44% and 53%
  Population Fragmented Nuclei (%): 15% and 17%
  Population Healthy Nuclei (%): 63% and 65%
  Population Hoechst High Intensity Objects (%): 0%
  Population Membrane Permeable-Phenotype (%): 4% and 1%
  Population Mitochondria Different-Phenotype (%): 0% and 3%
  Population Mitotic Cells (%): 55% and 46%
  Population Normal (%): 99% and 100%
  Population Pyknosed Nuclei (%): 21% and 17%
  Population Tubulin-Different-Phenotype (%): 26% and 37%
  Total Cell Count: 211 and 188
[2]; [7]
  Population Apoptotic (%): 87% and 93%
  Population Healthy Nuclei (%): 1% and 2%
  Population Hoechst High Intensity Objects (%): 0%
  Population Membrane Permeable-Phenotype (%): 50% and 25%
  Population Mitochondria Different-Phenotype (%): 0% and 25%
  Population Mitotic Cells (%): 12% and 6%
  Population Normal (%): 100%
  Population Pyknosed Nuclei (%): 92% and 80%
  Population Tubulin-Different-Phenotype (%): 50%
  Total Cell Count: 168
[2]; [8]
  Population Apoptotic (%): 59% and 75%
  Population Fragmented Nuclei (%): 13% and 17%
  Population Healthy Nuclei (%): 75% and 70%
  Population Hoechst High Intensity Objects (%): 0%
  Population Membrane Permeable-Phenotype (%): 4% and 1%
  Population Mitochondria Different-Phenotype (%): 1% and 0%
  Population Mitotic Cells (%): 40% and 25%
  Population Normal (%): 100%
  Population Pyknosed Nuclei (%): 10% and 12%
  Population Tubulin-Different-Phenotype (%): 27% and 11%
  Total Cell Count: 201 and 191
[2]; [9]
  Population Apoptotic (%): 94% and 92%
  Population Fragmented Nuclei (%): 18% and 9%
  Population Healthy Nuclei (%): 3% and 4%
  Population Hoechst High Intensity Objects (%): 0%
  Population Membrane Permeable-Phenotype (%): 33% and 42%
  Population Mitochondria Different-Phenotype (%): 0%
  Population Mitotic Cells (%): 5% and 7%
  Population Normal (%): 100% and 99%
  Population Pyknosed Nuclei (%): 77% and 85%
  Population Tubulin-Different-Phenotype (%): 33% and 85%
  Total Cell Count: 171 and 162
[3]; [4]
  Population Apoptotic (%): 100% and 76%
  Population Healthy Nuclei (%): 57% and 82%
  Population Hoechst High Intensity Objects (%): 0%
  Population Membrane Permeable-Phenotype (%): 21% and 13%
  Population Mitochondria Different-Phenotype (%): 18% and 27%
  Population Mitotic Cells (%): 0% and 23%
  Population Normal (%): 100% and 99%
  Population Pyknosed Nuclei (%): 17% and 10%
  Population Tubulin-Different-Phenotype (%): 46% and 30%
[3]; [5]
  Population Apoptotic (%): 96% and 91%
  Population Fragmented Nuclei (%): 14% and 11%
  Population Healthy Nuclei (%): 5% and 3%
  Population Hoechst High Intensity Objects (%): 0%
  Population Membrane Permeable-Phenotype (%): 100%
  Population Mitochondria Different-Phenotype (%): 50% and 66%
  Population Mitotic Cells (%): 3% and 8%
  Population Normal (%): 100%
  Population Pyknosed Nuclei (%): 79% and 85%
  Population Tubulin-Different-Phenotype (%): 100%
[3]; [6]
  Population Apoptotic (%): 83% and 85%
  Population Fragmented Nuclei (%): 23% and 9%
  Population Healthy Nuclei (%): 65% and 74%
  Population Hoechst High Intensity Objects (%): 0%
  Population Membrane Permeable-Phenotype (%): 26% and 12%
  Population Mitochondria Different-Phenotype (%): 23% and 34%
  Population Mitotic Cells (%): 16% and 14%
  Population Normal (%): 100%
  Population Pyknosed Nuclei (%): 11% and 16%
  Population Tubulin-Different-Phenotype (%): 47% and 34%
[3]; [7]
  Population Apoptotic (%): 91% and 90%
  Population Fragmented Nuclei (%): 14% and 22%
  Population Healthy Nuclei (%): 3% and 0%
  Population Hoechst High Intensity Objects (%): 2% and 0%
  Population Mitotic Cells (%): 8% and 9%
  Population Normal (%): 97% and 100%
  Population Pyknosed Nuclei (%): 82% and 77%
[3]; [8]
  Population Apoptotic (%): 84% and 94%
  Population Fragmented Nuclei (%): 17% and 6%
  Population Healthy Nuclei (%): 52% and 77%
  Population Hoechst High Intensity Objects (%): 0%
  Population Membrane Permeable-Phenotype (%): 12% and 9%
  Population Mitochondria Different-Phenotype (%): 27% and 34%
  Population Mitotic Cells (%): 15% and 5%
  Population Normal (%): 100%
  Population Pyknosed Nuclei (%): 30% and 15%
  Population Tubulin-Different-Phenotype (%): 24% and 34%
[3]; [9]
  Population Apoptotic (%): 96% and 89%
  Population Fragmented Nuclei (%): 10% and 19%
  Population Healthy Nuclei (%): 3% and 4%
  Population Hoechst High Intensity Objects (%): 0%
  Population Membrane Permeable-Phenotype (%): 100% and 85%
  Population Mitochondria Different-Phenotype (%): 100% and 71%
  Population Mitotic Cells (%): 4% and 10%
  Population Normal (%): 100% and 99%
  Population Pyknosed Nuclei (%): 86% and 76%
  Population Tubulin-Different-Phenotype (%): 100% and 85%
